ChEMBL document CHEMBL1139952, “Cytotoxic Mannich bases of 6-(3-aryl-2-propenoyl)-2(3H)-benzoxazolones” (Eur J Med Chem, 2007)
Activity calls are given as the source filed them. The calls are words filed in the database; no cut-off is given here.

How the values were obtained:
Assay type in all cases: functional, cell-based
K562 = experiment: Cytotoxicity against human K562 cells after 72 hrs by MTT assay; settings: K562, 72 h
In short: (§1)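 Suspension cultures (BV-173 pre-B-cell leukemia or K-562 chronic myeloid leukemia, from DSMZ) kept in log phase in RPMI-1640 with 10% FBS and 2 mM L-glutamine, 37 °C, humidified 5% CO2. Compounds dissolved in DMSO and diluted in RPMI-1640, final DMSO at most 0.5%. Exposure 72 h, MTT-dye reduction read-out. Six wells per concentration, experiments in triplicate, IC50 from concentration-response fits.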

BV-173 [1] = experiment: Cytotoxicity against human BV173 cells after 72 hrs by MTT assay; settings: BV-173, 72 h; in short: as §1
BV-173 [2] = experiment: Induction of apoptosis in BV173 cells assessed as DNA fragmentation at 0.25 uM after 24hrs; settings: Homo sapiens, 2.5 uM, in the assay text read “2.5 uM” for “0.25 uM”
In short: (§2)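 Apoptosis assay: exponentially growing BV-173 cells, 1 × 10⁶, exposed 24 h to compound or etoposide, with solvent-treated cells as controls. DNA was extracted from the cytosolic fraction and examined for fragmentation as laddering beside a DNA-laddering marker.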

BV-173 [3] = experiment: Induction of apoptosis in BV173 cells assessed as DNA fragmentation at 2.5 uM after 24hrs; settings: Homo sapiens; in short: as §2

Row | SMILES | IC50 (K562) | IC50 (BV-173 [1]) | Activity (BV-173 [2]) | Activity (BV-173 [3])
1 | COc1ccc(/C=C/C(=O)c2ccc3c(c2)oc(=O)n3CN2CCN(Cc3ccccc3)CC2)cc1 | 24.2 µM | 6.2 µM |  | 
2 | COc1ccc(/C=C/C(=O)c2ccc3c(c2)oc(=O)n3CN(C)C)cc1 |  | 17.7 µM |  | 
3 | COc1cc([C@@H]2c3cc4c(cc3[C@@H](O[C@@H]3O[C@@H]5CO[C@@H](C)O[C@H]5[C@H](O)[C@H]3O)[C@H]3COC(=O)[C@H]23)OCO4)cc(OC)c1O [ETOPOSIDE] | 3.1 µM | 0.9 µM | Active | 
4 | COc1ccc(/C=C/C(=O)c2ccc3c(c2)oc(=O)n3CN2CCOCC2)cc1 | 22.7 µM | 4.7 µM |  | 
5 | COc1ccc(/C=C/C(=O)c2ccc3c(c2)oc(=O)n3CN2CCSCC2)cc1 | 21.2 µM | 6.1 µM |  | Active
6 | COc1ccc(/C=C/C(=O)c2ccc3c(c2)oc(=O)n3CN2CCCCC2)cc1 |  | 15.3 µM |  | 
7 | O=C(/C=C/c1ccccc1)c1ccc2[nH]c(=O)oc2c1 |  | 18.4 µM |  | 
8 | COc1ccc(/C=C/C(=O)c2ccc3[nH]c(=O)oc3c2)cc1 |  | 9.2 µM |  | 
9 | COc1ccc(/C=C/C(=O)c2ccc3c(c2)oc(=O)n3CN2CCN(c3ccccc3OC)CC2)cc1 | 12.4 µM | 5.4 µM |  | Active
10 | CN(C)Cn1c(=O)oc2cc(C(=O)/C=C/c3ccccc3)ccc21 | 27.2 µM | 6.6 µM |  | 
11 | COc1ccccc1N1CCN(Cn2c(=O)oc3cc(C(=O)/C=C/c4ccccc4)ccc32)CC1 | 30.1 µM | 9.2 µM |  | 
12 | O=C(/C=C/c1ccccc1)c1ccc2c(c1)oc(=O)n2CN1CCSCC1 | 42.2 µM | 7.9 µM |  | 
13 | O=C(/C=C/c1ccccc1)c1ccc2c(c1)oc(=O)n2CN1CCCCC1 | 38.3 µM | 8.2 µM |  | 
14 | O=C(/C=C/c1ccccc1)c1ccc2c(c1)oc(=O)n2CN1CCOCC1 | 31.7 µM | 7.4 µM |  | 
15 | O=C(/C=C/c1ccccc1)c1ccc2c(c1)oc(=O)n2CN1CCN(Cc2ccccc2)CC1 | 29.5 µM | 9.4 µM |  | 
